Data from ChEMBL document CHEMBL3286335, “Synthesis of 2,3,6-trideoxy sugar triazole hybrids as potential new broad spectrum antimicrobial agents” (Eur J Med Chem, 2014).
≈ marks a conversion by molar mass, not a printed value.

What was measured:
Staphylococcus aureus [1] = test: Antimicrobial activity against Staphylococcus aureus ATCC 25923 after 24 hrs by microbroth dilution method; format: functional; conditions: ATCC 25923, 24 h
Method in brief: (§1)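 Broth microdilution per NCCLS guidelines. Bacteria in Mueller-Hinton broth; fungi in MOPS-buffered RPMI 1640. Test compounds at 50-0.36 µg/mL, standard drugs over 32-0.0018 µg/mL. Inoculum 1-5 × 10^3 cells/mL, 35 °C in a moist chamber. A492 read at 24 h for bacteria, 48 h for C. albicans, 72 h for A. fumigatus, C. neoformans and S. schenckii, 96 h for T. mentagrophytes. MIC taken as 90% growth inhibition relative to growth control.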

Staphylococcus aureus [2] = test: Antimicrobial activity against methicillin-resistant Staphylococcus aureus after 24 hrs by microbroth dilution method; format: functional
Method in brief: (§2)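 Microbroth dilution in Mueller Hinton broth, following NCCLS guidelines. Test compounds were run at 50-0.36 µg/mL against an initial inoculum of 1-5 × 10^3 cells/mL. Plates were incubated in a moist chamber at 35 °C, and absorbance at 492 nm was read after 24 h. MIC was taken as 90% growth inhibition relative to the growth control.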

Klebsiella pneumoniae [3] = test: Antimicrobial activity against Klebsiella pneumoniae ATCC 27736 after 24 hrs by microbroth dilution method; format: functional; conditions: ATCC 27736, 24 h; method in brief: as §1
Escherichia coli = test: Antimicrobial activity against Escherichia coli ATCC 9637 after 24 hrs by microbroth dilution method; format: functional; conditions: ATCC 9637, 24 h; method in brief: as §1
Pseudomonas aeruginosa = test: Antimicrobial activity against Pseudomonas aeruginosa ATCC BAA-427 after 24 hrs by microbroth dilution method; format: functional; conditions: ATCC BAA-427, 24 h; method in brief: as §1
Staphylococcus aureus [4] = test: Antimicrobial activity against vancomycin-resistant Staphylococcus aureus after 24 hrs by microbroth dilution method; format: functional; method in brief: as §2
Candida albicans [5] = test: Antimicrobial activity against Candida albicans after 48 hrs by microbroth dilution method; format: functional; method in brief: as §1
Aspergillus fumigatus [6] = test: Antimicrobial activity against Aspergillus fumigatus after 72 hrs by microbroth dilution method; format: functional; method in brief: as §1
Cryptococcus neoformans = test: Antimicrobial activity against Cryptococcus neoformans after 72 hrs by microbroth dilution method; format: functional; method in brief: as §1
Sporothrix schenckii = test: Antimicrobial activity against Sporothrix schenckii after 72 hrs by microbroth dilution method; format: functional; method in brief: as §1
[7] = test system: Trichophyton mentagrophytes; test: Antimicrobial activity against Trichophyton mentagrophytes after 96 hrs by microbroth dilution method; format: functional; method in brief: as §1
[8] = test system: Trichophyton mentagrophytes; test: Ratio of miconazole MIC to compound MIC for Trichophyton mentagrophytes after 96 hrs by microbroth dilution method; format: functional
[9] = test system: Trichophyton mentagrophytes; test: Ratio of fluconazole MIC to compound MIC for Trichophyton mentagrophytes after 96 hrs by microbroth dilution method; format: functional
L929 [10] = test: Cytotoxicity against mouse L929 cells assessed as change in morphology at MIC after 24 hrs using Giemsa staining by phase contrast microscopy; format: cell-based; conditions: l929, 24 h
Method in brief: (§3)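 Mouse fibroblast L929 cells grown in DMEM with 10% FBS and antibiotic/antimycotic at 37 °C, 5% CO2. Medium switched to serum-free DMEM at 90% confluency, then compounds added (DMSO stocks) for 24 h. Cells fixed, stained with Giemsa for 30 min at 37 °C, washed with PBS, air dried and examined by phase-contrast microscopy.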

L929 [11] = test: Cytotoxicity against mouse L929 cells assessed as reduction in cell viability after 24 hrs by MTT assay; format: cell-based; conditions: l929, 24 h
Method in brief: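 L929 fibroblasts in DMEM with 10% FBS at 37 °C, 5% CO2. Seeded at 1×10^3 cells per well, switched to serum-free DMEM at 90% confluency. Compounds from 1 mg/mL DMSO stocks tested at nine twofold dilutions for 24 h. MTT readout: viability = (A570−A630) sample / (A570−A630) control × 100.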

L929 [12] = test: Cytotoxicity against mouse L929 cells assessed as change in morphology at 50 ug/ml after 24 hrs using Giemsa staining by phase contrast microscopy; format: cell-based; conditions: l929, 24 h; method in brief: as §3
Staphylococcus aureus [13] = test: Ratio of ampicillin MIC to compound MIC for Staphylococcus aureus ATCC 25923 after 24 hrs by microbroth dilution method; format: functional
Staphylococcus aureus [14] = test: Ratio of vancomycin MIC to compound MIC for Staphylococcus aureus ATCC 25923 after 24 hrs by microbroth dilution method; format: functional
Klebsiella pneumoniae [15] = test: Ratio of ampicillin MIC to compound MIC for Klebsiella pneumoniae ATCC 27736 after 24 hrs by microbroth dilution method; format: functional
Klebsiella pneumoniae [16] = test: Ratio of vancomycin MIC to compound MIC for Klebsiella pneumoniae ATCC 27736 after 24 hrs by microbroth dilution method; format: functional
Klebsiella pneumoniae [17] = test: Ratio of methicillin MIC to compound MIC for Klebsiella pneumoniae ATCC 27736 after 24 hrs by microbroth dilution method; format: functional
Klebsiella pneumoniae [18] = test: Ratio of gentamycin MIC to compound MIC for Klebsiella pneumoniae ATCC 27736 after 24 hrs by microbroth dilution method; format: functional
Candida albicans [19] = test: Ratio of miconazole MIC to compound MIC for Candida albicans after 48 hrs by microbroth dilution method; format: functional
Aspergillus fumigatus [20] = test: Ratio of clotrimazole MIC to compound MIC for Aspergillus fumigatus after 72 hrs by microbroth dilution method; format: functional
Aspergillus fumigatus [21] = test: Ratio of miconazole MIC to compound MIC for Aspergillus fumigatus after 72 hrs by microbroth dilution method; format: functional

Row | SMILES | MIC (Staphylococcus aureus [1]) | MIC (Staphylococcus aureus [2]) | MIC (Klebsiella pneumoniae [3]) | MIC (Escherichia coli) | MIC (Pseudomonas aeruginosa) | MIC (Staphylococcus aureus [4]) | MIC (Candida albicans [5]) | MIC (Aspergillus fumigatus [6]) | MIC (Cryptococcus neoformans) | MIC (Sporothrix schenckii) | MIC [7] | Activity (L929 [10]) | Activity (L929 [11]) | Activity (L929 [12]) | Ratio (Staphylococcus aureus [13]) | Ratio (Staphylococcus aureus [14]) | also measured
1 | CCCCO[C@@H]1C=CC(=O)[C@@H](Cn2cc(CCCCl)nn2)O1 | 12.5 µg/mL (≈ 38.1 µM) | > 50 µg/mL | > 50 µg/mL | > 50 µg/mL | > 50 µg/mL | > 50 µg/mL | 25 µg/mL (≈ 76.3 µM) | > 50 µg/mL | 50 µg/mL (≈ 153 µM) | 3.12 µg/mL (≈ 9.52 µM) | 0.39 µg/mL (≈ 1.19 µM) | Non-toxic | Dose-dependent effect | Toxic | – | – | Ratio [8]: 2; Ratio [9]: 40
2 | CCCCCCCCc1cn(C[C@H]2O[C@H](OCCC(C)C)C=CC2=O)nn1 | 0.78 µg/mL (≈ 2.07 µM) | 3.12 µg/mL (≈ 8.26 µM) | 0.78 µg/mL (≈ 2.07 µM) | > 50 µg/mL | > 50 µg/mL | 3.12 µg/mL (≈ 8.26 µM) | > 50 µg/mL | > 50 µg/mL | > 50 µg/mL | 50 µg/mL (≈ 132 µM) | 3.12 µg/mL (≈ 8.26 µM) | Non-toxic | Dose-dependent effect | Toxic | 16 | 16 | Ratio (Klebsiella pneumoniae [15]): 16; Ratio (Klebsiella pneumoniae [16]): 16; Ratio (Klebsiella pneumoniae [17]): 8; Ratio (Klebsiella pneumoniae [18]): 2
3 | CCCCCCCCc1cn(C[C@H]2O[C@H](OCCCC)C=CC2=O)nn1 | 6.25 µg/mL (≈ 17.2 µM) | > 50 µg/mL | > 50 µg/mL | > 50 µg/mL | > 50 µg/mL | > 50 µg/mL | 6.25 µg/mL (≈ 17.2 µM) | > 50 µg/mL | 25 µg/mL (≈ 68.8 µM) | 25 µg/mL (≈ 68.8 µM) | 6.25 µg/mL (≈ 17.2 µM) | – | – | – | – | – | Ratio (Candida albicans [19]): 4
4 | CC(C)CCO[C@@H]1C=CC(=O)[C@@H](Cn2cc(C(C)(C)C)nn2)O1 | 1.56 µg/mL (≈ 4.85 µM) | 12.5 µg/mL (≈ 38.9 µM) | > 50 µg/mL | > 50 µg/mL | > 50 µg/mL | 12.5 µg/mL (≈ 38.9 µM) | 25 µg/mL (≈ 77.8 µM) | > 50 µg/mL | 25 µg/mL (≈ 77.8 µM) | 12.5 µg/mL (≈ 38.9 µM) | > 50 µg/mL | Non-toxic | Dose-dependent effect | Toxic | – | – | –
5 | CC(C)CCO[C@@H]1C=CC(=O)[C@@H](Cn2cc(-c3ccccc3)nn2)O1 | 6.25 µg/mL (≈ 18.3 µM) | 12.5 µg/mL (≈ 36.6 µM) | 3.12 µg/mL (≈ 9.14 µM) | 50 µg/mL (≈ 146 µM) | 50 µg/mL (≈ 146 µM) | 12.5 µg/mL (≈ 36.6 µM) | 12.5 µg/mL (≈ 36.6 µM) | 50 µg/mL (≈ 146 µM) | 25 µg/mL (≈ 73.2 µM) | 12.5 µg/mL (≈ 36.6 µM) | 50 µg/mL (≈ 146 µM) | Non-toxic | Dose-dependent effect | Toxic | – | – | –
6 | CC(C)CCO[C@@H]1C=CC(=O)[C@@H](Cn2cc(-c3ccc(F)cc3)nn2)O1 | 0.78 µg/mL (≈ 2.17 µM) | 3.12 µg/mL (≈ 8.68 µM) | > 50 µg/mL | > 50 µg/mL | > 50 µg/mL | 3.12 µg/mL (≈ 8.68 µM) | 6.25 µg/mL (≈ 17.4 µM) | 50 µg/mL (≈ 139 µM) | 50 µg/mL (≈ 139 µM) | 6.25 µg/mL (≈ 17.4 µM) | 1.56 µg/mL (≈ 4.34 µM) | Non-toxic | Dose-dependent effect | Toxic | 16 | 16 | Ratio (Candida albicans [19]): 4
7 | CC(C)CCO[C@@H]1C=CC(=O)[C@@H](Cn2cc(COCC34CC5CC(CC(C5)C3)C4)nn2)O1 | 1.56 µg/mL (≈ 3.52 µM) | 3.12 µg/mL (≈ 7.03 µM) | 0.78 µg/mL (≈ 1.76 µM) | 50 µg/mL (≈ 113 µM) | 50 µg/mL (≈ 113 µM) | 3.12 µg/mL (≈ 7.03 µM) | > 50 µg/mL | 1.56 µg/mL (≈ 3.52 µM) | 50 µg/mL (≈ 113 µM) | 50 µg/mL (≈ 113 µM) | 1.56 µg/mL (≈ 3.52 µM) | Non-toxic | Dose-dependent effect | Toxic | – | – | Ratio (Klebsiella pneumoniae [15]): 16; Ratio (Klebsiella pneumoniae [16]): 16; Ratio (Klebsiella pneumoniae [17]): 8; Ratio (Klebsiella pneumoniae [18]): 2; Ratio (Aspergillus fumigatus [20]): 5; Ratio (Aspergillus fumigatus [21]): 8
8 | CCCCCCCCc1cnnn1C[C@H]1O[C@H](OCCC(C)C)C=CC1=O | 0.78 µg/mL (≈ 2.07 µM) | 12.5 µg/mL (≈ 33.1 µM) | 50 µg/mL (≈ 132 µM) | > 50 µg/mL | > 50 µg/mL | 12.5 µg/mL (≈ 33.1 µM) | 50 µg/mL (≈ 132 µM) | > 50 µg/mL | 25 µg/mL (≈ 66.2 µM) | 6.25 µg/mL (≈ 16.6 µM) | 25 µg/mL (≈ 66.2 µM) | Non-toxic | Dose-dependent effect | Toxic | 16 | 16 | –
